Laboratory results as given in ChEMBL document CHEMBL4304834, “3-Amino-chromanes and Tetrahydroquinolines as Selective 5-HT2B, 5-HT7, or σ1 Receptor Ligands” (ACS Med Chem Lett, 2019).
pKi: −log10 of the molar value.

How the values were obtained:
[1] = target: 5-hydroxytryptamine receptor 1E (Homo sapiens, UniProt P28566); experiment: Displacement of [3H]-HT from human recombinant 5-HT1E receptor expressed in stable HEK cells after 90 mins by microbeta scintillation counting method; type: cell-based
5-hydroxytryptamine receptor 1E, sequence (P28566 whole entry): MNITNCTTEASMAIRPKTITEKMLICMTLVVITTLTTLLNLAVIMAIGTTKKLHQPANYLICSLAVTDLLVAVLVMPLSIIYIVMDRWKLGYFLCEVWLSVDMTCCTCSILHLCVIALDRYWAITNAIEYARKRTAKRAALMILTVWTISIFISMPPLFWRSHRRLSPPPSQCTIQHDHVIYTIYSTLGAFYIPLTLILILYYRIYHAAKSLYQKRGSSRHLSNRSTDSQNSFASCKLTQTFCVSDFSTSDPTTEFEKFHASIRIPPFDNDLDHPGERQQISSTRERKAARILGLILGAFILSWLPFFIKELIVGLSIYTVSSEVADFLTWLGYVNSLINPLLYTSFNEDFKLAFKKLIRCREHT
In short: (§1)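 Radioligand binding run by the NIMH Psychoactive Drug Screening Program. […] Otherwise Ki comes from sigmoidal curve fits of triplicate measurements in a single experiment, or is averaged over repeated experiments each run in triplicate.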

[2] = target: T1, 5-hydroxytryptamine receptor 3A (Homo sapiens, UniProt P46098); experiment: Displacement of [3H]-GR65630 from human recombinant 5-HT3 receptor expressed in HEKT cells after 90 mins by microbeta scintillation counting method; type: cell-based; in short: as §1
T1 sequence (P46098 whole entry): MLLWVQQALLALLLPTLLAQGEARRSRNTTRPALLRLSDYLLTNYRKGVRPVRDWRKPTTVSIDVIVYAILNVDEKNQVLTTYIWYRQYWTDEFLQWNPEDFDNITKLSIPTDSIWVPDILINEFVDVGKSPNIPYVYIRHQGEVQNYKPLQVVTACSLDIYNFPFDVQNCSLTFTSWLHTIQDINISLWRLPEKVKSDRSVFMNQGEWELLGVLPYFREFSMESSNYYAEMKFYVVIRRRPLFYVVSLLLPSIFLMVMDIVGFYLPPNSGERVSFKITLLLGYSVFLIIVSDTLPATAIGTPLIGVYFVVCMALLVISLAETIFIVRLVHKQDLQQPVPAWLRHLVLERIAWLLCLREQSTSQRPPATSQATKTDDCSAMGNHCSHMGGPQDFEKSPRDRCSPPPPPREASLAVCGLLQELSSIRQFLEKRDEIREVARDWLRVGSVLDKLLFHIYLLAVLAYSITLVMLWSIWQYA

[3] = target: 5-hydroxytryptamine receptor 7 (Homo sapiens, UniProt P34969); experiment: Displacement of [3H]-LSD from human recombinant 5-HT7 receptor expressed in stable HEK cells after 90 mins by microbeta scintillation counting method; type: cell-based; details: for Ki: read-out: pKi (converted)
5-hydroxytryptamine receptor 7, sequence (P34969 whole entry): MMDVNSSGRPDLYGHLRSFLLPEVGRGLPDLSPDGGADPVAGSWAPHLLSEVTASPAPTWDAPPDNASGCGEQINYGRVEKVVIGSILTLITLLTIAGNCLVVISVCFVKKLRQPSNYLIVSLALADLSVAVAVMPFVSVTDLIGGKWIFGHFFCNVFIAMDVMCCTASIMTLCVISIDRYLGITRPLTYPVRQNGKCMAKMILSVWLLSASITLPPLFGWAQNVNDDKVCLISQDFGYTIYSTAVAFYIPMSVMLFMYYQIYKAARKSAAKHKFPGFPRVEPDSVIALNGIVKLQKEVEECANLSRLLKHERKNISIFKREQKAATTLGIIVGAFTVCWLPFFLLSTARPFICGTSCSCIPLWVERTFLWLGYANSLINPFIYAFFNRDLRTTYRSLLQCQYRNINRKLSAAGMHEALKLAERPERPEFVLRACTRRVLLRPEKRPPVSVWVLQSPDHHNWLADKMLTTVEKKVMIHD
In short: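 Run by NIMH Psychoactive Drug Screening Program. Otherwise, competition binding curves are generated and pKi is taken from a sigmoidal curve fit. Data are either triplicate measurements within one experiment, with the error from the fit, or the mean of repeated experiments, each run in triplicate.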

[4] = target: T2, Alpha-1D adrenergic receptor (Homo sapiens, UniProt P25100); experiment: Displacement of [3H]-Prazosin from human recombinant adrenergic Alpha1D receptor expressed in cells after 90 mins by microbeta scintillation counting method; type: cell-based
T2 sequence (P25100 whole entry): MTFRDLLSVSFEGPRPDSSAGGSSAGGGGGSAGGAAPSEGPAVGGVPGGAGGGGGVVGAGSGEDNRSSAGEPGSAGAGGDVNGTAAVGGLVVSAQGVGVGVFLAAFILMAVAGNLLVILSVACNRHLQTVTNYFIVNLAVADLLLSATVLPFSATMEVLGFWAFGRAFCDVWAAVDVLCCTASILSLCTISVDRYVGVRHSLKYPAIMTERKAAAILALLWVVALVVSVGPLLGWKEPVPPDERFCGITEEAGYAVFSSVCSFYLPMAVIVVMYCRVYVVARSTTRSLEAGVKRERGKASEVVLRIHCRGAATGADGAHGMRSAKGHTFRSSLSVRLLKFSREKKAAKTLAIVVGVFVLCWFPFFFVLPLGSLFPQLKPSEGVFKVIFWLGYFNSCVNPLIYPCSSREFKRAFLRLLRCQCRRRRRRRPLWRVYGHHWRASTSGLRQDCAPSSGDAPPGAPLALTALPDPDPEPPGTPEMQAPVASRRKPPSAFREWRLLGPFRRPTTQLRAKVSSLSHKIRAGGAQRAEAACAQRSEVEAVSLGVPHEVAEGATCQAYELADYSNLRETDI
In short: (§2)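 Radioligand binding was run by the NIMH Psychoactive Drug Screening Program. Compounds were first screened at 10 μM. Those giving ≥50% binding were taken to full competition curves. Ki is reported as pKi from a sigmoidal curve fit of triplicate measurements in a single experiment; the error is the curve-fit error.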

[5] = target: T3, Alpha-2B adrenergic receptor (Homo sapiens, UniProt P18089); experiment: Displacement of [3H]-Rauwolscine from human recombinant adrenergic Alpha2B receptor expressed in HEKT cells after 90 mins by microbeta scintillation counting method; type: cell-based; in short: as §2
T3 sequence (P18089 whole entry): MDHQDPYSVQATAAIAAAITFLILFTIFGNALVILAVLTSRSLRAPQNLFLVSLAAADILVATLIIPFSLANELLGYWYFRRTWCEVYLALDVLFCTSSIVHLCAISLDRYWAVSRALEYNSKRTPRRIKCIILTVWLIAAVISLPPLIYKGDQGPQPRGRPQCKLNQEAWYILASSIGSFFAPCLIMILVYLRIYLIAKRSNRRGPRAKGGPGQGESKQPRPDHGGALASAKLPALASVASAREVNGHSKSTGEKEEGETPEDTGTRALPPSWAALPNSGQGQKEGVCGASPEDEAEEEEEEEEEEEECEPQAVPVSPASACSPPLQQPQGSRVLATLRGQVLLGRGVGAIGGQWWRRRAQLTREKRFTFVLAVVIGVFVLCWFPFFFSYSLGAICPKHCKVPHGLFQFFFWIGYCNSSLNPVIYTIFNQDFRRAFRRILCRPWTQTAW

[6] = target: 5-hydroxytryptamine receptor 1B (Homo sapiens, UniProt P28222); experiment: Displacement of [3H]5-CT from human recombinant 5-HT1B receptor expressed in stable HEK cells at 10 uM after 90 mins by microbeta scintillation counting method relative to control; type: cell-based
5-hydroxytryptamine receptor 1B, sequence (P28222 whole entry): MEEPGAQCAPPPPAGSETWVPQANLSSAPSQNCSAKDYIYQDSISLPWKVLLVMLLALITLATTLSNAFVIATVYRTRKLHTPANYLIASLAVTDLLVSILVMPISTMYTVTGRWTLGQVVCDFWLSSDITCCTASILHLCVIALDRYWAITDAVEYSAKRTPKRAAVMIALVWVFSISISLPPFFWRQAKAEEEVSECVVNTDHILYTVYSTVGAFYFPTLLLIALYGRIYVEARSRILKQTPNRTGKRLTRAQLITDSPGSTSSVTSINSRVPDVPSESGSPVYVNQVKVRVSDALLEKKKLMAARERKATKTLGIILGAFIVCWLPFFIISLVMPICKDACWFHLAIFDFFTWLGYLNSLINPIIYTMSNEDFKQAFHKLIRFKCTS

[7] = target: T4, Alpha-1B adrenergic receptor (Homo sapiens) (UniProt P35368); experiment: Displacement of [3H]-Prazosin from human recombinant adrenergic Alpha1B receptor expressed in HEKT cells at 10 uM after 90 mins by microbeta scintillation counting method relative to control; type: cell-based
T4 sequence (whole entry): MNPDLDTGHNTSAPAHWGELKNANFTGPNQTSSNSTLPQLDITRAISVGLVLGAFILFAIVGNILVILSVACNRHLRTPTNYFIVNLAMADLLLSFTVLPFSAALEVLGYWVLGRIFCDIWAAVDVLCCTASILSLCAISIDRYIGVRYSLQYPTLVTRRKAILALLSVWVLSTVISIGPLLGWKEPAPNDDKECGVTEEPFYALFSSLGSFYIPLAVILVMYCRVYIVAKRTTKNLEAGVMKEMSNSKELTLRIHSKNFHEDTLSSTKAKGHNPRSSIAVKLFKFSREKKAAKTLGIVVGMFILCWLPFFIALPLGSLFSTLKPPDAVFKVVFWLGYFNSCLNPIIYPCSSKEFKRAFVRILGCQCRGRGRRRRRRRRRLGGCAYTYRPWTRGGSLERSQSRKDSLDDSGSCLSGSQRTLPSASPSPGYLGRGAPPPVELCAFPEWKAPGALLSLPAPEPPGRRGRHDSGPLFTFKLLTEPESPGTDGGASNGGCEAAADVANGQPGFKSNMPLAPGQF

[8] = target: Delta-type opioid receptor (Homo sapiens, UniProt P41143); experiment: Displacement of [3H]-DADLE from human recombinant DOR receptor expressed in stable HEK cells at 10 uM after 90 mins by microbeta scintillation counting method relative to control; type: cell-based; in short: as §1
Delta-type opioid receptor, sequence (P41143 whole entry): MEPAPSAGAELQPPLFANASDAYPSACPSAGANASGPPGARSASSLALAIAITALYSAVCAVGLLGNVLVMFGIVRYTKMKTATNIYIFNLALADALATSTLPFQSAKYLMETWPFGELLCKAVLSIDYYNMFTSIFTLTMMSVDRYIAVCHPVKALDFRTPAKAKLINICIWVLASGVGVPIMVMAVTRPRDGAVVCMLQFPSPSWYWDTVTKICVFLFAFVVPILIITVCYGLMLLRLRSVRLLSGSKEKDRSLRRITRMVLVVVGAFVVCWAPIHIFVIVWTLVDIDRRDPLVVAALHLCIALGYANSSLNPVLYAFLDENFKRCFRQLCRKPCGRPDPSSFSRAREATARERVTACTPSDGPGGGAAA

Rattus norvegicus = organism: Rattus norvegicus; experiment: Displacement of [3H]-PK11195 from PBR receptor in rat brain at 10 uM incubated for 90 mins by microbeta scintillation counting method relative to control; type: tissue-based; in short: as §1

pKi ([3]; read-out: Ki)	Structure (SMILES)	pKi [1]	pKi [2]	Ki [3]	pKi [4]	pKi [5]	inhibition [6]	inhibition [7]	inhibition [8]	inhibition (Rattus norvegicus)
	COc1cc(OC)c2c(c1)OC[C@@]1(C)NCC[C@@H]21 (racemic)	< 5.00	< 5.00	1.26 µM	< 5.00	< 5.00	< 50%	< 50%	< 50%	< 50%
8.20	C[C@@]12CN(c3ccccc3)c3ccccc3[C@@H]1CCN2 (racemic)	< 5.00	< 5.00		6.00	< 5.00				
	CC[C@H]1c2cc(OC)ccc2CC[C@@]1(C)N (racemic)	< 5.00	< 5.00	> 10 µM	< 5.00	5.30	< 50%	< 50%	< 50%	< 50%
	CC[C@H]1c2cc(C)ccc2OC[C@@]1(C)N (racemic)	< 5.00	< 5.00	> 10 µM	< 5.00	< 5.00	< 50%	< 50%	< 50%	< 50%
	CC[C@H]1c2ccccc2N(c2ccccc2)C[C@@]1(C)N (racemic)	< 5.00	< 5.00	1 µM	< 5.00	6.40				
